Screens as filed in PubChem BioAssay.
The entries come from a sample that favours hits as a whole.
D1 allo mod – allosteric modulators of human D1 dopamine receptor; HEK293 D1, CRE-luciferase, dopamine EC30 potentiation; actives deviate in either direction; B-score at 10 µM; 58,000 tested, 5.9% active;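 active = luminescence count or its row- and column-corrected plate score outside the 99.7% band of the plate's sample wells, on either side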
Target sequence (P21728 whole entry, looked up): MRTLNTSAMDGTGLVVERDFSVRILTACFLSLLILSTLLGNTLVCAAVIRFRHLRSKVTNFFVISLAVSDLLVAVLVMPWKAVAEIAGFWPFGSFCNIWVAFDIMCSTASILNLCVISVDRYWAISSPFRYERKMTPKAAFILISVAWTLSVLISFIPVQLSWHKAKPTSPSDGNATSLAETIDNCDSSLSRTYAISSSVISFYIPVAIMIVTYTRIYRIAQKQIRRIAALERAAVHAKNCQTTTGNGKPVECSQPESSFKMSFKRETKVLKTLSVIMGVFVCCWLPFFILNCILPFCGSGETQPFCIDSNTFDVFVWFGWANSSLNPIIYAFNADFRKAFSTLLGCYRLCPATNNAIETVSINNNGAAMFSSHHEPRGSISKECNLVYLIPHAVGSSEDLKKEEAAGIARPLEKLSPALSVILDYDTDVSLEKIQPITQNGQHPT
AP complement – alternative pathway complement inhibition, orthogonal assay; 62,000 tested, 0.08% active; Human serum alternative complement pathway, LPS-coated ELISA, C3 deposition; tested in compound mixtures; inhibition, % at 5 µM;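 active = inhibition above 30% in each of the two pooled mixtures holding the compound, so the lower value exceeds 30%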;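 note: 0% = serum in Mg-EGTA without compound and 100% = EDTA serum blank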
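Assay system: Human serum alternative complement pathway, C3 deposition on LPS-coated wells | Incubation: 1 h serum-compound exposure at 37 °C | Doses: 5 µM per compound in ten-compound mixtures | Read-out: Percent inhibition | Technique: ELISA with HRP anti-human C3 antibody, TMB substrate, absorbance 450 nm | Replication: Two pool placements per compound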
MMP-13 inhibitor – inhibitors of human MMP13; P45452; MMP-13 fTHP FRET cleavage, Mca fluorescence; inhibition, % at 4 µM; 65,000 tested, 0.07% active; AID 570;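 active = inhibition above the mean of compound-free control plate wells plus 3 SD, cut at about 14% in these data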;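 note: 0% = DMSO wells and 100% = wells with reference MMP-13 inhibitor after basal subtraction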
DAT uptake mod – modulates human dopamine transporter uptake under cocaine | Q01959 | LLC-PK1 hDAT cells, [14C]-dopamine uptake with cocaine IC80; actives deviate in either direction | B-score at 10 µM | 110,000 tested, 1.3% active;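 active = Z score or B-score, a plate-position-corrected score, falls beyond the plate's 99.7% confidence bounds, in either direction; inactive = both scores lie inside the 99.7% bounds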;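 note: scored against the spread of the other compound wells on the same plate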
Calb biofilm kill – kills Candida albicans biofilms. C. albicans biofilm + clotrimazole, Alamar Blue. inhibition, % at 6 µM. 85,000 tested, 0.14% active. AID 834;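 active = inhibition above 20%; inactive = inhibition below 20%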;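 note: preformed 24 hr biofilms exposed to compound for 48 hr; 0% = biofilm without compound and 100% = blank killed by clotrimazole plus chlorhexidine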
Active calls of the source: *; i = inactive; . = no result given.

SMILES	D1 allo mod	AP complement	MMP-13 inhibitor	DAT uptake mod	Calb biofilm kill
COC(=O)[C@@H]1C[C@@H]2CC[C@@H](O)C[C@@H]2N1Cc1ccc(N2CCN(C)CC2)cc1	.	.	.	-0.74	.
O=C(CCSc1ccc(Cl)c(Cl)c1)NC12CC3CC(CC(C3)C1)C2	.	.	.	-1.3	.
COc1ccccc1OCC(=O)Nc1ccc(S(=O)(=O)Nc2nc(C)cc(C)n2)cc1	0.11	-7	2	3.5*	6
CC(NC(=O)CN1CCC(C(N)=O)CC1)c1ccccc1 (stereo unspecified)	-0.003	-8	8	-8.1*	9
O=C(NCc1cccc(C(F)(F)F)c1)C1CC(c2ccc(C(F)(F)F)cc2)=NO1 (stereo unspecified)	.	.	.	1.5	.
Cc1c(N2C(=O)/C(=C/c3ccccc3)SC2=S)c(=O)n(-c2ccccc2)n1C	.	.	.	2.6*	.
CC1CCCN(C(=O)CSc2cnc3ccccc3n2)C1 (stereo unspecified)	.	.	.	1.2	.
Cc1cc(C(c2ccc(C)o2)c2ccc(C)o2)c(O)c([N+](=O)[O-])c1	.	.	.	-1.2	78*
Nc1ccc(O)c(-c2nc3ccccc3s2)c1	-0.34	14	6	-0.0083	-4
Cc1cc(C)cc(C(=O)N2CC(C)OC(C)C2)c1 (stereo unspecified)	.	.	.	1.3	-2
CCOC(=O)CSC1=C(C#N)C(c2sccc2C)C(C(C)=O)=C(C)N1 (stereo unspecified)	.	.	.	0.76	1
O=C(O)c1ccc2c(c1)ncn2C1CCCCC1	.	.	.	0.1	.
O=C(NC1(C(F)(F)F)NC(=O)N(c2ccc(F)c(Cl)c2)C1=O)c1ccncc1 (stereo unspecified)	.	.	.	-3*	.
Cn1c(C(=O)NC2CC2)cc2c(=O)n(C)c3ccccc3c21	0.25	18	3	0.36	8
Cc1nnc(NC(=O)CCC(=O)NCc2cccs2)s1	.	.	.	-0.57	1
O=C(COc1ncnc2ccc(Br)cc12)NCc1ccc2c(c1)OCO2	.	.	.	-8.9*	.
COc1ccc(-c2cc(C(F)F)n3ncc(C(=O)N4CCCCC4)c3n2)cc1	.	.	.	2.6*	8
CCOCCN1CCN(c2c(CC)c(C)nc3cc(-c4cc(OC)cc(OC)c4)nn23)CC1	.	.	.	2*	4
C=CCn1c(SCC(=O)c2cccs2)nc2sc(C)c(C)c2c1=O	.	.	.	-0.84	4
CCSc1nnc(-c2sc3nnc(-c4ccccc4)c(-c4ccccc4)c3c2N)o1	.	.	.	1.6*	.
COc1ccc(C)cc1-n1nnnc1SCc1csc(C)n1	0.74	6	6	-8.3*	-1
O=C(c1ccco1)N1CCN(CC(O)COc2ccc3oc4ccccc4c3c2)CC1 (stereo unspecified)	-0.021	5	4	2.6*	5
COC(=O)c1oc2ccc(Br)cc2c1NC(=O)CCCN1C(=O)c2ccccc2C1=O	0.47	21	3	-0.24	4
COc1ccc(Cl)cc1Nc1nc(-c2sc(NC(=O)c3ccccc3)nc2C)cs1	.	.	.	-0.34	.
O=C(Nc1ccc(-c2nc3ccccc3[nH]2)cc1)C1CCCO1 (stereo unspecified)	-5*	18	-1	0.059	-2
SMILES	D1 allo mod	AP complement	MMP-13 inhibitor	DAT uptake mod	Calb biofilm kill
CCN1CCc2c(sc(NC(=O)c3ccc(S(=O)(=O)N4CCOCC4)cc3)c2C(N)=O)C1	.	15	2	0.05	7
O=C(NC1=NCCS1)c1ccc(OCC2CCCO2)cc1 (stereo unspecified)	-3*	-7	0	-1	.
S=c1[nH]nc(-c2cc3ccccc3o2)n1Cc1ccccc1	.	.	.	1.8	2
Clc1ccc(CSc2nnc(-c3cccnc3)o2)cc1	.	.	.	0.79	5
Cc1cc(C)n2nc(C(=O)OCC(=O)Nc3ccc4c(c3)OC(F)(F)O4)nc2n1	.	.	.	-0.4	4
COc1ccc(OC)c(S(=O)(=O)N2CCCCCC2)c1	0.44	7	0	-2.4*	4
Cc1c(C(=O)N2CCCCC2)oc2ccc(S(=O)(=O)N3CC(C)CC(C)C3)cc12 (stereo unspecified)	-1.1	14	3	-0.097	.
CCN1CCN(Cc2ccc(NC(=O)Nc3ccccc3Cl)cc2)CC1	-3.3*	-8	4	0.041	10
COc1ccc(C2N3CC4(C)CN2CC(C)(C3)C4)cc1OC (stereo unspecified)	.	16	4	-7.5*	6
Cc1ccc(Cn2ccc(=O)c(OCc3c(Cl)cccc3Cl)c2C)cc1	.	.	.	-0.042	2
CCOc1cc(C=O)ccc1OCCSc1ccc(Cl)cc1	.	.	.	-1.3	.
Oc1cccc(Nc2nc(NCC3CCCO3)c3ccccc3n2)c1 (stereo unspecified)	-5*	5	-10	1.6	5
COc1cc2cc(C(c3nnnn3C3CCCC3)N3CCCCC3)c(=O)[nH]c2cc1OC (stereo unspecified)	2	31*	-1	0.66	6
Cc1cc(Br)cc(C)c1NC(=S)NC(=O)CC(C)C	.	.	.	-8*	.
O=C(CSc1cn(Cc2ccccc2)c2ccccc12)N1CCOCC1	.	.	.	0.069	5
Cc1ccc(-c2nnc(N3CCN(C(=O)c4ccco4)CC3)c3ccccc23)cc1	-1.8	7	5	2.9*	2
COc1cccc(NC(=O)CCSc2nnc3scc(-c4ccccc4)n23)c1	4.4*	1	6	.	11
CCC1CCCCN1CCCNC(=O)c1cn(CC(C)C)c(=O)c2cc(OC)c(OC)cc12 (stereo unspecified)	-0.52	10	-11	-7.2*	8
CCCNC(=O)C1CCN(S(=O)(=O)c2ccc(-c3nn[nH]n3)cc2)CC1	.	.	.	-0.68	.
CCN(c1ccc(NC(=O)COC(=O)c2ccc3ccccc3n2)cc1)C(C)C	.	.	.	-2.8*	2
NC(=O)CC(NC(=O)c1ccccc1)C(=O)O (stereo unspecified)	.	.	.	-1.9	.
COc1ccc(CNC(N)=O)cc1OC	.	.	.	0.1	4
COc1cc2[nH]c(=O)n(CCCCCC(=O)N3CCN(c4ccccc4)CC3)c(=O)c2cc1OC	.	9	5	3.5*	3
COc1ccc(OC)c(S(=O)(=O)N2CCC(C(=O)N3CCN(Cc4ccccc4)CC3)CC2)c1	-5.1*	-2	-1	-0.55	2
COc1ccc(C(=O)Nn2cc3c(c2-c2ccccc2)c(=O)n(C)c(=O)n3C)cc1	0.6	15	-1	-0.78	8
SMILES	D1 allo mod	AP complement	MMP-13 inhibitor	DAT uptake mod	Calb biofilm kill
C/C=C/C(=O)Nc1cccc(C2=NOC3(C2)C[C@@H](C(N)=O)N(C(=O)/C(C)=C/C)C3)c1 (stereo partly specified)	.	.	.	-1.2	.
CCn1c(SCC(=O)Nc2ccc3c(c2)c2ccccc2n3CC)nnc1-c1cnccn1	.	6	6	2.5*	8
O=C(O)CCC(=O)N1CCN(c2nc(-c3ccccc3Cl)c3cc(Br)ccc3n2)CC1	.	.	.	3*	1
CCOc1ccc(C(=O)NCC2OCCc3ccccc32)cc1 (stereo unspecified)	.	.	.	0.58	6
Cc1c(Br)c([N+](=O)[O-])nn1CC(=O)NCc1cccs1	.	.	.	0.23	.
CCOC(=O)c1ccccc1-c1csc(NS(=O)(=O)c2ccc(Cl)cc2)n1	.	.	.	-4.8*	.
Cc1ccc(C(=O)COC(=O)CCC(=O)Nc2cccc(Cl)c2)cc1[N+](=O)[O-]	.	.	.	-0.76	.
CCOC(=O)c1oc2cccc(O)c2c1C	.	.	.	1.8	5
